Measurements reported in ChEMBL document CHEMBL4513216, “Probing the Open Global Health Chemical Diversity Library for Multistage-Active Starting Points for Next-Generation Antimalarials” (ACS Infect Dis, 2020).

Experiment: Toxicity liver stage against HepG2, at 10uM
Type: cell-based
Parameters: test concentration 10 uM, cell line HepG2-A16-CD81EGFP
Conditions: human, HepG2-A16-CD81EGFP cells; read-out: INHIBITION
Summary of the method: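 Uninfected HepG2-A16-CD81EGFP cells, 3 × 10^3 per well, 1536-well, plated on prespotted compound at 10 μM final, parasite-free screening media added to match infected plates; puromycin 10 μM positive, DMSO 0.5% negative; run in parallel with 48 h PbLuc assay at 37 °C, 5% CO2; viability by CellTiter-Glo luminescence, normalized to controls.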

Structure (SMILES)	cytotoxicity at 10 µM
O=c1occ(CN2CCSCC2)c(O)c1CN1CCCC1	-7.03%
Cc1c(F)cc(C(=O)O)cc1S(=O)(=O)Nc1ccc(F)c(C#N)c1	-6.02%
COCC(=O)NCCCn1ncc2c(C)cccc21	7.55%
CC(Cn1cccn1)C(=O)N1CCC(Nc2cccnn2)CC1 (stereo unspecified)	-9.28%
CCCn1ncc(CN(Cc2cccnc2)Cc2cccs2)c1C	1.64%
CCC(CO)NC(=O)NCc1cc(C#N)ccc1F (stereo unspecified)	-1.22%
CNC(=O)CN1CCOCC2(CCCN(CCc3ccccc3)C2)C1 (stereo unspecified)	0.0221%
O=C(c1ccc2c(c1)OCO2)N1CCCC(Nc2ccc(F)cc2)C1 (stereo unspecified)	-5.05%
CNC(=O)CCNC(=O)c1cccc(Cn2nc(C)cc2C)c1	-16.6%
CSc1ncc(CN(C)C(C)c2cccnc2)cn1 (stereo unspecified)	2.1%
O=C1N[C@@H]2CCN(C(=O)c3ccccc3)[C@@H]2C(=O)N1Cc1ccccc1	-1.84%
CCc1ccc(CN2CC[C@@H]3CN(S(C)(=O)=O)CCO[C@@H]3C2)o1	-0.461%
CCc1cccc(-n2nnc(C(=O)O)c2-c2ccncc2)c1	7.77%
CCCc1ccc2oc(C(=O)N3CCC(O)CC3)c(C)c2c1	0.361%
CNC(=O)NC(=O)CCSCc1cc(Cl)cc2cccnc12	-8.06%
CCOc1ccc(Cl)cc1CCNC(=O)c1ccc(=O)n(C)c1	3.31%
Cc1cnn(CC2CCCCN2C(=O)c2ccc(N(C)C)nc2)c1 (stereo unspecified)	-13.2%
CN(CCc1cnn(C)c1)C(=O)CN1C(=O)OC[C@@H]1c1ccccc1	-41.7%
O=C(CCCNCc1ccc(Cl)c2cccnc12)NC1CC1	-4.76%
CN(C)c1cccc(C2CCCN2S(=O)(=O)c2cn(C)cn2)n1 (stereo unspecified)	-28.7%
CCc1cc(N2CCCNCC2)n2nc(C)c(C)c2n1	4.46%

Structure (SMILES)	cytotoxicity at 10 µM
CC(C)S(=O)(=O)NCc1cccnc1Oc1ccc(F)cc1F	5.98%
COc1ccc(-c2cc(N)ccn2)c(OC)c1OC	11.4%
Cc1ccc(F)c(S(=O)(=O)NCc2cccc(CS(C)(=O)=O)c2)c1	-7.61%
CC(C)(C)C(=O)NCCC(=O)NS(=O)(=O)c1cccnc1	-3.15%
Cc1cc(C)n(CCN2CCN(C(=O)c3ccccc3Br)CC2)n1	-4.86%
O=C(c1cccc(Cl)c1Cl)N1CCN(CC(O)Cn2cccn2)CC1 (stereo unspecified)	-14.3%
Cc1cnc(C(=O)N2CCC3(CC2)CN(c2ccccn2)CCO3)cn1	-80.2%
CCN(CCO)C(=O)C1CCC(=O)N(Cc2cccc(OC)c2)C1 (stereo unspecified)	-9.49%
CN1CCN(C(=O)NCCc2ccc(F)cc2)[C@H]2CS(=O)(=O)C[C@H]21	10.8%
Cc1c(C)n(Cc2ccncc2)c2nc3c(c(N)c12)CCCC3	1.4%
O=C(CC1CCCC1)N[C@H]1CN(Cc2c[nH]cn2)C[C@@H]1C1CC1	-54.7%
O=C(CN1CCOc2ccccc2C1)NCc1cc2n(n1)CCCNC2	8.1%
O=C(C[C@@H]1COC[C@H]2CN(Cc3ccsc3)C[C@@H]12)N1CCCC1	1.64%
CC(=O)N1CCCN(C(=O)CN(C)c2ccc(Cl)cn2)CC1	-7.64%
c1ccc(Oc2ccc(CNCC3CNc4ccnn4C3)cn2)cc1 (stereo unspecified)	-15.6%
Cc1nc(C)n(CC2CN(Cc3nc4ccccc4s3)CCO2)n1 (stereo unspecified)	44.4%
Nc1nc(CN2CCOC(Cn3cncn3)C2)nc2ccccc12 (stereo unspecified)	-0.734%
Fc1cccc2ncnc(NCC3(N4CCOCC4)CCSC3)c12 (stereo unspecified)	50.6%
O=C(CCc1ccc2c(c1)OCO2)N1CCCCC1Cn1cccn1 (stereo unspecified)	-17.2%
Cc1nn(C)c(N2CCOCC2)c1CNC1CCN(C(C)(C)C)CC1	-3.66%
O=C(C[C@@H]1COC[C@H]2CN(Cc3ccncc3)C[C@@H]12)N1CCCC1	-2.3%

Structure (SMILES)	cytotoxicity at 10 µM
CC(=O)c1csc(-c2csc(Cn3ccc(=O)[nH]c3=O)n2)c1	5.39%
NC(=O)C1CCCN(c2ccc(CNC(=O)c3cnsn3)cc2)C1 (stereo unspecified)	2.25%
CCn1ncc(CN(C)C(=O)c2ccn(C)n2)c1C	6.5%
CC(C)(C)n1ncc2c1CCCC2NCc1ccc2c(c1)CCO2 (stereo unspecified)	2.55%
CCOCCCC(=O)N1CCN(C(=O)Cc2cccc(OC)c2)CC1	-1.86%
O=C(CCc1ccccn1)N1CCCC(N2CCNC2=O)C1 (stereo unspecified)	6.99%
O=C(c1ccno1)N1CC[C@@H]2O[C@@H](COCCN3CCCC3)CC[C@@H]21	0.925%
CCCNC(=O)c1cccc(CNCc2csc(C(C)(C)C)n2)c1	12.3%
COc1ccccc1CNc1ccc2nncn2n1	10.4%
CC(C)NC(=O)c1cccc(Oc2ccc3nncn3n2)c1	-13.3%
CN(C)c1cc(CNC(=O)c2n[nH]c(=O)c3ccccc23)ccn1	-3.79%
Cc1cccc(C)c1-c1cc(NCCO)nc2[nH]ccc12	52.4%
CC(=O)N1CCc2[nH]cnc2C12CCN(C(=O)Cc1cccs1)CC2	7.2%
Cc1cc(NC2CCc3nc(C(C)C)nn3C2)n2ncnc2n1 (stereo unspecified)	13.4%
Cn1ccnc1CN1CC[C@H](O)[C@@H](n2ccc(=O)[nH]c2=O)CC1	-9.31%
O=C(CC1CCCC1)NCCNCc1cccc2c1OCCO2	-0.912%
COC(=O)c1sc2cccc(F)c2c1CNC(=O)C1CCOC1 (stereo unspecified)	8.97%
COc1ccc(NC(=O)NC(C)(C)c2noc(C)n2)cc1	-3.42%
O=C(Nc1ccc(CN2CCOCC2)cc1)c1nccn2ccnc12	-8.3%
Cc1cnc2n(c1=O)C(CC(=O)NCc1ccc(F)cc1)CS2 (stereo unspecified)	6.47%
CO[C@@H]1CCN(C(=O)c2ccsc2)[C@@H]2CN(CC3CC3)C[C@@H]21	-3.1%

Structure (SMILES)	cytotoxicity at 10 µM
CCn1ccnc1CN(C)C1CCCN(Cc2ccccc2F)C1 (stereo unspecified)	4.77%
CCN(C)C(=O)c1cc(-c2cn(C(C)C)cn2)n2ccccc12	-1.16%
COc1ccc2nnc(CCCC(=O)Nc3nc4c(s3)CCC4)n2n1	-5.01%
CC(C)c1nccn1C(C)C(=O)NCc1noc(Cc2cccs2)n1 (stereo unspecified)	-4.91%
C[C@@H]1CN(CC(C)(C)N2CCCCC2)C[C@@]1(O)C1CC1	-0.519%
Cc1cccc2ncn(C(C)Cn3cccn3)c(=O)c12 (stereo unspecified)	-4.4%
CCc1nc2c(N3CCC4(CC3)CC(=O)N(CC)C4)ncnc2o1	-3.2%
CC(C)Cn1nc(-c2ccc(C(=O)O)cc2)cc1-c1ccc(F)cc1	8.88%
Cn1nc(C(=O)N2CCSCC2)cc1NC(=O)c1ccco1	1.11%
CC(C)c1cc(CN2CCC(CC(=O)O)CC2)no1	-2.53%
CCCc1nc(NC2(COC)CCCC2)c2cnn(C)c2n1	-1.43%
Cn1ncc(N2CCC(CNC3CC(c4ccccc4)C3)CC2)cc1=O (stereo unspecified)	-2.15%
c1cc(CN2C[C@@H]3OCCN(CC4CCCO4)[C@@H]3C2)ccn1 (stereo partly specified)	-80.2%
Cc1noc(CCCc2nc(C3CCOC3)no2)n1 (stereo unspecified)	3.5%
CS(=O)(=O)NCc1ccc2c(c1)CCC2	-1.9%
CCn1nc(C)c(CN(C)S(=O)(=O)c2cnn(C)c2)c1C	5.62%
CNC(=O)CN(C(=O)c1ccccc1)[C@H]1C[C@H]2CCOC[C@H]2C1	-4.36%
COc1c(C)cnc(CSc2nnc(N3CCCC3)s2)c1C	-13.1%
